The source made the active and inactive calls. No cut-off for these calls is given here.
Experiments:
[1] = tested on: K562; test: Cytotoxicity against human K562 cells assessed as cell growth inhibition after 72 hrs by MTS assay; assay type: functional, cell-based; details: K562, 72 h
[2] = Cytotoxicity against etoposide-resistant human K/VP.5 cells assessed as cell growth inhibition after 72 hrs by MTS assay; assay type: functional, cell-based; details: K/VP.5, 72 h
Summary of the method: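 K/VP.5 cells are a K562-derived subline, 26-fold etoposide-resistant, with decreased topoisomerase IIα mRNA and protein. Cells were grown in suspension in αMEM with 10% fetal calf serum. Drugs were given from DMSO stocks, with final DMSO typically 0.4% or less. Read-out was MTS absorbance after 72 h. Typically nine concentrations were run in duplicate on two days. IC50 came from a four-parameter logistic fit.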

[3] = tested on: K562; test: Relative resistance, ratio of IC50 for etoposide-resistant human K/VP.5 cells to IC50 for human K562 cells; assay type: functional
[4] = target: DNA topoisomerase 2-alpha (Homo sapiens) (UniProt P11388); test: Inhibition of full-length human recombinant topoisomerase 2-alpha mediated relaxation and cleavage of supercoiled pBR322 plasmid DNA to linear DNA by ethidium bromide staining based gel electrophoresis assay
DNA topoisomerase 2-alpha (Homo sapiens), sequence (P11388 whole entry): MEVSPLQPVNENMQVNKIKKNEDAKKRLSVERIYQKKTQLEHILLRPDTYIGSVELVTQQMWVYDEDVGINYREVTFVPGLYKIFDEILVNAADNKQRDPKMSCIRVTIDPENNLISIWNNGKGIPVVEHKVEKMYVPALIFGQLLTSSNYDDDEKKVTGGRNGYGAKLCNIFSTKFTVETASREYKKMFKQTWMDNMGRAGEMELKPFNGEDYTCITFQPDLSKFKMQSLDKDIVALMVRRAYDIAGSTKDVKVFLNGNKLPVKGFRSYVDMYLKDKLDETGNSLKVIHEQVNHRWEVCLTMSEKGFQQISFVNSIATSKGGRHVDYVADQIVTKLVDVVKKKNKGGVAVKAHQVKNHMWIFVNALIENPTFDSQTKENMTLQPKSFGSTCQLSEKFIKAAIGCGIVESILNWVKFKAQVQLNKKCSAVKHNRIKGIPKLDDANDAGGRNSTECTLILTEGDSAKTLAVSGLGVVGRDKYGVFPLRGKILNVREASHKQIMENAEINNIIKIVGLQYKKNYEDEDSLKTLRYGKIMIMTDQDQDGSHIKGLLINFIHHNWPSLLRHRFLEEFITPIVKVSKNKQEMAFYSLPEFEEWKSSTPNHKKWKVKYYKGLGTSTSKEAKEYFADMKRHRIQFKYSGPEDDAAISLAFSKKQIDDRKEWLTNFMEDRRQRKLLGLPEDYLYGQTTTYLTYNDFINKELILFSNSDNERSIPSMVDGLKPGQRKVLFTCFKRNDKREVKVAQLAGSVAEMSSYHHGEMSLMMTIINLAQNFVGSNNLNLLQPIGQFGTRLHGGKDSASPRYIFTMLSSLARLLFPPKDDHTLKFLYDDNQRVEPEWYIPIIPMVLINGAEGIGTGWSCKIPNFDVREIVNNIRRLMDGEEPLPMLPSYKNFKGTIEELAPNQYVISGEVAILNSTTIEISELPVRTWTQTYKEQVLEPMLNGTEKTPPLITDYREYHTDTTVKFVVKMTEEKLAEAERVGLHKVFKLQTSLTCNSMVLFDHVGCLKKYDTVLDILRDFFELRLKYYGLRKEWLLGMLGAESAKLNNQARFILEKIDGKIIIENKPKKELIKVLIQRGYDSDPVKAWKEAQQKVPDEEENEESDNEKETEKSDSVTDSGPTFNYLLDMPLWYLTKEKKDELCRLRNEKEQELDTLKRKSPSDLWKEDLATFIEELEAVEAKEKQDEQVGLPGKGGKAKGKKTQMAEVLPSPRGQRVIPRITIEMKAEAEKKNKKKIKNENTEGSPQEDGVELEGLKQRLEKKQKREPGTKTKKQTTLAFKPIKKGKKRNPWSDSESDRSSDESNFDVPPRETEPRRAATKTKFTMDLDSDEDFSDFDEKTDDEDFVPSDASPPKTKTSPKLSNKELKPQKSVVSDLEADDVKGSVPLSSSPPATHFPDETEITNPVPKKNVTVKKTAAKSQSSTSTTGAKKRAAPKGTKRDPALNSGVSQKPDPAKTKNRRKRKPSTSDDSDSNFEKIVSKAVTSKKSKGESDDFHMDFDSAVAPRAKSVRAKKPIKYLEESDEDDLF
Summary of the method: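 Recombinant full-length human topoisomerase IIα with supercoiled pBR322 DNA at 37 °C. Components mixed on ice before drug addition. Complexes trapped with SDS; products run on ethidium bromide gels. Linear DNA identified against a HindIII-linearized marker; repeated on three days.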

[5] = target: DNA topoisomerase 2-alpha (Homo sapiens) (UniProt P11388); test: Inhibition of full-length human recombinant topoisomerase 2-alpha assessed as conversion of […] DNA at 100 uM by ethidium bromide based gel-assay
[6] = target: DNA topoisomerase 2-alpha (Homo sapiens) (UniProt P11388); test: Inhibition of full-length human recombinant topoisomerase 2-alpha-mediated decatenation activity of kDNA at >10 uM by ethidium bromide based gel-assay
[7] = target: DNA topoisomerase 2-alpha (Homo sapiens) (UniProt P11388); test: Inhibition of full-length human recombinant topoisomerase 2-alpha-mediated decatenation activity of kDNA by ethidium bromide based gel-assay
[8] = tested on: K562; test: Induction of DNA double strand breaks in human K562 cells assessed as increase in gamma-H2AX level at 25 uM after 4 hrs by chemiluminescence analysis; assay type: functional, cell-based
Summary of the method: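 K562 cells (3.4 × 10^5/mL) exposed 4 h at 37 °C to 25 µM drug or DMSO. Lysed in Tris pH 6.7/SDS buffer; 50 µg protein on 14% SDS-PAGE, PVDF blot. Rabbit anti-γH2AX (1:1000, overnight), GAPDH loading control, HRP secondary. Chemiluminescence imaged by CCD.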

[9] = tested on: CHO; test: Induction of cell cycle arrest in CHO cells assessed as accumulation at G2/M phase at 1 uM by propidium iodide staining based flow cytometry; assay type: functional; details: Cricetulus griseus
[10] = tested on: K562; test: Induction of apoptosis in human K562 cells assessed as increase in caspase 3/7 activity at 1 uM by luminescence analysis; assay type: functional, cell-based; details: TDE = time-dependent effect
Summary of the method: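 K562 cells at 2 × 10^5 cells/mL treated with vehicle or 1 µM compound for 24 or 48 h. Lysates assayed with a luminogenic DEVD-aminoluciferin caspase-3/7 substrate and read by luminescence. Four wells (eight for control); unpaired t-test vs control; repeated on two days.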

[11] = tested on: K562; test: Induction of apoptosis in human K562 cells assessed as decrease in proportion of viable cells at 1 uM after 24 to 48 hrs by annexin V-FITC/propidium iodide staining based two-color fluorescence flow cytometry; assay type: functional, cell-based
Summary of the method: (§1)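 K562 cells (1 × 10^6/mL), untreated or given 1 µM compound (10 µM etoposide control) at 37 °C for 24 h or 48 h. Annexin V-FITC plus propidium iodide two-colour flow cytometry. Cells are scored as viable, apoptotic-only (annexin+/PI−), apoptotic/necrotic (annexin+/PI+) or necrotic.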

[12] = tested on: CHO; test: Induction of apoptosis in CHO cells assessed as increase in sub-G0/G1 cell population at 1 uM after 49 hrs by propidium iodide staining based flow cytometry; assay type: functional; details: Cricetulus griseus
Summary of the method: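 CHO cells grown to confluence in α-MEM/10% FCS, serum-starved 48 h (0% FCS), then seeded at 2 × 10^5 cells/mL and repleted with 10% FCS. Continuously treated from repletion with 1 µM compound (10 µM etoposide, DMSO control) for various times. Propidium iodide DNA staining, flow cytometric phase distribution including sub-G0/G1.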

[13] = tested on: K562; test: Induction of apoptosis in human K562 cells assessed as increase in proportion of apoptotic and apoptotic/necrotic cells at 1 uM after 24 to 48 hrs by annexin V-FITC/propidium iodide staining based two-color fluorescence flow cytometry; assay type: functional, cell-based; summary of the method: as §1
[14] = tested on: CHO; test: Induction of cell cycle arrest in CHO cells assessed as accumulation at G2/M phase at 10 uM after 21 hrs by propidium iodide staining based flow cytometry; assay type: functional; details: Cricetulus griseus
[15] = tested on: CHO; test: Induction of apoptosis in CHO cells assessed as increase in sub-G0/G1 cell population at 10 uM after 49 hrs by propidium iodide staining based flow cytometry (Rvb <2%); assay type: functional, Cricetulus griseus
[16] = tested on: K562; test: Induction of apoptosis in human K562 cells assessed as increase in proportion of apoptotic and apoptotic/necrotic cells at 10 uM after 24 to 48 hrs by annexin V-FITC/propidium iodide staining based two-color fluorescence flow cytometry; assay type: functional, cell-based
[17] = tested on: K562; test: Induction of apoptosis in human K562 cells assessed as decrease in proportion of viable cells at 10 uM after 24 to 48 hrs by annexin V-FITC/propidium iodide staining based two-color fluorescence flow cytometry; assay type: functional, cell-based

Question: For COc1cc([C@@H]2c3cc4c(cc3[C@@H](NC(=O)CN3CCN(CCCCCCCCCCCCN5CCN(CC(=O)N[C@@H]6c7cc8c(cc7[C@@H](c7cc(OC)c(O)c(OC)c7)[C@H]7C(=O)OC[C@@H]76)OCO8)CC5)CC3)[C@H]3COC(=O)[C@H]23)OCO4)cc(OC)c1O, which IC50 [1] is on record?
Answer: 67 nM

Question: What about the IC50 [2] of the same compound?
Answer: 549 nM

Question: And the “Ratio IC50” value [3]?
Answer: 8.2

Question: And the “Effect on topoisomerase 2-alpha DNA cleavage (qualitative)” value (shortened to “Effect”) [4]?
Answer: Dose-dependent effect

Question: What about the “Inhibition (qualitative activity call)” value [5] of the same compound?
Answer: Active

Question: What about the “Inhibition of decatenation activity (qualitative)” value (from here on “Inhibition … (qualitative)”) [6] of the same compound?
Answer: Active

Question: For COc1cc([C@@H]2c3cc4c(cc3[C@@H](NC(=O)CN3CCN(CCCN5CCNCC5)CC3)[C@H]3COC(=O)[C@H]23)OCO4)cc(OC)c1O, which IC50 [1] is on record?
Answer: 1270 nM

Question: What about the inhibition [7] of the same compound?
Answer: Active

Question: What about the IC50 [2] of the same compound?
Answer: 13300 nM

Question: What about the “Ratio IC50” value [3] of the same compound?
Answer: 10.5

Question: What about the Activity [8] of the same compound?
Answer: Active

Question: What about the “Effect” value [4] of the same compound?
Answer: Dose-dependent effect

Question: What does the source list for COc1cc([C@@H]2c3cc4c(cc3[C@@H](NC(=O)CN3CCN(CCCCCCCCN5CCNCC5)CC3)[C@H]3COC(=O)[C@H]23)OCO4)cc(OC)c1O?
Answer: IC50 [1]: 103 nM; IC50 [2]: 556 nM; Ratio IC50 [3]: 5.4; Activity [8]: Active; Effect on topoisomerase 2-alpha DNA cleavage (qualitative) [4]: Dose-dependent effect; Inhibition of decatenation activity (qualitative) [6]: Active

Question: With COc1cc([C@@H]2c3cc4c(cc3[C@@H](NC(=O)CN3CCN(CCCCCCCCN5CCN(CC(=O)N[C@@H]6c7cc8c(cc7[C@@H](c7cc(OC)c(O)c(OC)c7)[C@H]7C(=O)OC[C@@H]76)OCO8)CC5)CC3)[C@H]3COC(=O)[C@H]23)OCO4)cc(OC)c1O as the compound, how does the IC50 [1] read?
Answer: 16 nM

Question: And the IC50 [2]?
Answer: 115 nM

Question: And the “Ratio IC50” value [3]?
Answer: 7.4

Question: And the Activity [9]?
Answer: Active

Question: And the Activity [8]?
Answer: Active

Question: What about the Activity [10] of the same compound?
Answer: tde

Question: What about the “Effect” value [4] of the same compound?
Answer: Dose-dependent effect

Question: What about the Activity [11] of the same compound?
Answer: Active

Question: What about the “Inhibition (qualitative activity call)” value [5] of the same compound?
Answer: Active

Question: And the “Inhibition … (qualitative)” value [6]?
Answer: Active

Question: What about the Activity [12] of the same compound?
Answer: Active

Question: And the Activity [13]?
Answer: Active

Question: For COc1cc([C@@H]2c3cc4c(cc3[C@@H](O[C@@H]3O[C@@H]5CO[C@@H](C)O[C@H]5[C@H](O)[C@H]3O)[C@H]3COC(=O)[C@H]23)OCO4)cc(OC)c1O [ETOPOSIDE], which Activity [14] is on record?
Answer: Active

Question: And the IC50 [1]?
Answer: 163 nM

Question: And the Activity [15]?
Answer: 39%

Question: And the IC50 [2]?
Answer: 2500 nM

Question: And the “Ratio IC50” value [3]?
Answer: 15.4

Question: And the Activity [16]?
Answer: Active

Question: And the Activity [8]?
Answer: Active

Question: What about the “Effect” value [4] of the same compound?
Answer: Dose-dependent effect

Question: What about the “Inhibition (qualitative activity call)” value [5] of the same compound?
Answer: Active

Question: What about the “Inhibition … (qualitative)” value [6] of the same compound?
Answer: Active

Question: What about the Activity [17] of the same compound?
Answer: Active

Question: For COc1cc([C@@H]2c3cc4c(cc3[C@@H](NC(=O)CN3CCN(CCCCCCCCCCN5CCNCC5)CC3)[C@H]3COC(=O)[C@H]23)OCO4)cc(OC)c1O, which IC50 [1] is on record?
Answer: 26 nM

Question: And the IC50 [2]?
Answer: 156 nM

Question: What about the “Ratio IC50” value [3] of the same compound?
Answer: 6

Question: And the Activity [8]?
Answer: Active

Question: What about the Activity [10] of the same compound?
Answer: tde

Question: What about the “Effect” value [4] of the same compound?
Answer: Dose-dependent effect

Question: And the Activity [11]?
Answer: Active

Question: What about the “Inhibition … (qualitative)” value [6] of the same compound?
Answer: Active

Question: And the Activity [12]?
Answer: Active

Question: What about the Activity [13] of the same compound?
Answer: Active

— ChEMBL document CHEMBL3588757, “Structure-based design, synthesis and biological testing of piperazine-linked bis-epipodophyllotoxin etoposide analogs” (Bioorg Med Chem, 2015)
